The source of these data is PubChem BioAssay.

A short description of experiment [1]: Her2 expression decrease, cell viability multiplex – SKBR3 breast tumor cells, AlphaScreen, ATP viability, primary screen (AID 461;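 active = Her2 level under about 52% in both replicate screens, with viability over 70% of control, limit read from the data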;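 as to Her2 level: lower value means less Her2 protein in the cells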;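 as to viability: percent of carrier control wells set as 100% viability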). Conditions: SKBR3 Her2 protein level, 18-24 h, measured here: SKBR3 viability, ATP luminescence, at 10 µM. (Bead proximity is the source of the signal in Alpha formats.)
The target of experiment [2] is Receptor tyrosine-protein kinase erbB-2 (Homo sapiens) (UniProt P04626). Described as above. The conditions noted are these: 18-24 h, at 10 µM, stronger effect = lower value.
Chain of Receptor tyrosine-protein kinase erbB-2 (Homo sapiens) (P04626 whole entry, looked up): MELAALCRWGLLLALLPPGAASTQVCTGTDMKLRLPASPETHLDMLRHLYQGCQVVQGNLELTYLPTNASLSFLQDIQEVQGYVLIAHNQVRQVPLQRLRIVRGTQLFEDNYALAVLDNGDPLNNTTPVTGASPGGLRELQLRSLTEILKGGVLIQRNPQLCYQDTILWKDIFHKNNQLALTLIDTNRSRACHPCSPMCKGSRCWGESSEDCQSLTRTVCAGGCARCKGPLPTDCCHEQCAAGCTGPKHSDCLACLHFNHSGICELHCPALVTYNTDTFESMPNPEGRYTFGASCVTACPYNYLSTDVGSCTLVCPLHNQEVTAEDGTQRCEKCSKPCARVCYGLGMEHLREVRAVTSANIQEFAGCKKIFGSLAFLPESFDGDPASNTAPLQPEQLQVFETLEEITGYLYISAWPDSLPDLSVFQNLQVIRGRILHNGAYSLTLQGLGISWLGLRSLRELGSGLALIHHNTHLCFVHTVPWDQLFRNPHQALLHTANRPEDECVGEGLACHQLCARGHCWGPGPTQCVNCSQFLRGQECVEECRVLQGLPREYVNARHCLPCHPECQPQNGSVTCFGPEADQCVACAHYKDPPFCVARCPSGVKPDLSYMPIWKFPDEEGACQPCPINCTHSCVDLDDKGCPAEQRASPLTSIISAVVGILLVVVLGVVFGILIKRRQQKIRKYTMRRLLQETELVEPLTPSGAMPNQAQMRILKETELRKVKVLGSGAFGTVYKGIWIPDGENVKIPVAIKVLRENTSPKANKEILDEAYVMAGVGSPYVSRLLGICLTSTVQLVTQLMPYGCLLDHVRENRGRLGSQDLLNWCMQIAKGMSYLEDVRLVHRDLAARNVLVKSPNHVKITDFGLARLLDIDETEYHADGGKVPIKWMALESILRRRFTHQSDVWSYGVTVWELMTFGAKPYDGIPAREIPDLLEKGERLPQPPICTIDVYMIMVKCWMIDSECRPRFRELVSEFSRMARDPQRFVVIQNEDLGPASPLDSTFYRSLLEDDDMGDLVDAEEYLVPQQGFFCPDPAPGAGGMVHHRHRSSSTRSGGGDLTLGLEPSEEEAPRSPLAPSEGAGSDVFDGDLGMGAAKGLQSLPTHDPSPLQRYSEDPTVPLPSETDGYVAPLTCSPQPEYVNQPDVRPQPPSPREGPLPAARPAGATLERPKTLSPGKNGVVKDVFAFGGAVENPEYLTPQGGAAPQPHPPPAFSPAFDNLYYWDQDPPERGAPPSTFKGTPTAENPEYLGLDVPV
Experiment [3] can be described thus: reduced viability of SK-BR-3 breast cancer cells – cell-based, 24 h, human, pilot screen (AID 572;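 active = viability at or below 10% of carrier control in both of two separate runs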;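 also: compound exposure lasted between 18 and 24 h rather than exactly 24 h; 100% = carrier-treated control wells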). The conditions noted are these: SK-BR-3 viability, CellTiter-Glo luminescence, at 10 µM, stronger effect = lower value. On the technique in general: ATP-based viability assays read luminescence as a measure of living cells.
Experiment [4] in a line: HUVEC growth inhibition – cell-based, human, primary screen (AID 575;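 active = viability at or below 30% in both replicate assays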;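 also: 100% = median of untreated cell wells with 0.1% DMSO on each plate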). The conditions noted are these: HUVEC proliferation, CellTiter-Glo luminescence, 72 h; at 10 µM; stronger effect = lower value. The gist of the method:
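Assay system: primary human umbilical vein endothelial cells / Buffer or medium: endothelial basal medium with 2% FBS plus growth supplements / Compound dosing: one dose, 10 µM final, 0.1% DMSO / Timing: 72 h treatment at 37 °C / Signal: CTG luminescence / Benchmarks: 32 DMSO-only cell-control wells (high), 32 MePR drug-control wells (low) per plate / Plate: collagen-coated 384-well format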

The nature of experiment [5]: H69AR cell proliferation blockers – human, duplicate replicates, primary screen (AID 580;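 active = viability at or under a set limit in both replicates, limit being median viability minus 3 SD, cut at about 48% in these data, passing the limit was not always enough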;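 also: 100% = mean luminescence of untreated wells and 0% = no signal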). Conditions: H69AR lung tumor cells viability, ATP luminescence, 72 h; at 10 µM; stronger effect = lower value.
Experiment [6] in a line: MRP1 drug-resistance reversers in H69AR cells – cell-based, doxorubicin co-treatment, pilot screen (AID 601). The conditions noted are these: CellTiter-Glo, 72 h, at 10 µM; for differential viability (reversal): stronger effect = higher value.
Experiment [7] in a line: yeast transport mutant growth inhibition pilot in 384-well plates, post-Golgi transport modulator project (AID 636; in the data active = inhibition above about 31%). The conditions noted are these: absorbance 615 nm, about 18 h, stronger effect = higher value.
Experiment [8] can be described thus: growth suppression of yeast trafficking mutant, preliminary HTS, modulators of trafficking downstream of Golgi apparatus project, 1536-format plate, OD 615 nm (AID 637; in the data active = inhibition above about 30%). The conditions noted are these: yeast transport mutant growth, absorbance 615 nm, 18 h; stronger effect = higher value.
Setting [9] is: H69AR cells + 2 uM doxorubicin, measured here: viability with 2 uM doxorubicin, stronger effect = lower value.
The mark [10] stands for this setting: H69AR cells, compound alone cytotoxicity.

Each structure is given as a SMILES string. Activity calls are given as the source filed them.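 The calls were made as follows, unless noted: active = viability loss from added drug above about 55%, and viability with drug at most 40%, in both replicates (limit read from the data, passing the limit was not always enough); inconclusive = both conditions met in only one replicate; inactive = neither replicate meets both conditions.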

Regarding `CC(C)CN(CC(C)C)C(=O)C12CCC(C)(C(=O)C1)C2(C)C` (stereo not given), the viability (usually a read-out of living cells in per cent, often relative to untreated cells) in experiment [1] was 74%; in experiment [3], 74% (inactive); in experiment [4] it was 110% (inactive); in experiment [5] it was 96.8% (inactive); in experiment [6] (setting [9]), 84.4%; in experiment [6] (setting [10]) it was 96.8%. In addition, the Her2 level in experiment [2] is 103% (inactive). Moreover, the differential viability (reversal) in experiment [6] (H69AR cells + 2 uM doxorubicin) was 12.3% (inactive). The results for the inhibition in experiment [7] and in experiment [8] were 1.33% (inactive) and -7.62% (inactive), respectively.
As to `COc1cc(Nc2cc(C)nc3ncnn23)cc(OC)c1OC`, the viability is 102% in experiment [1]; 102% (inactive) in experiment [3]; 98.2% (inactive) in experiment [4]; 100% (inactive) in experiment [5]; 79.3% in experiment [6] (setting [9]); 100% in experiment [6] (setting [10]). For the same molecule, the Her2 level in experiment [2] was 98.5% (inactive). Also, in experiment [6] (H69AR cells + 2 uM doxorubicin), the differential viability (reversal) was 21% (inactive). Moreover, the inhibition (usually the relative decrease from the control value, in per cent) in experiment [7] is 1.6% (inactive); in experiment [8], -3.11% (inactive).
As to `COc1cccc(NC(=O)CSc2nnnn2C(C)C)c1`, the viability is 118% in experiment [1]; 118% (inactive) in experiment [3]; 97.9% (inactive) in experiment [4]; 103% (inactive) in experiment [5]; 89.7% in experiment [6] (setting [9]); 103% in experiment [6] (setting [10]). Further, the Her2 level in experiment [2] is 86.5% (inactive). Besides, in experiment [6] (H69AR cells + 2 uM doxorubicin), the differential viability (reversal) was 13.7% (inactive). For the same molecule, the inhibition in experiment [7] was -3.65% (inactive); in experiment [8] it was 0.79% (inactive).
`Cc1cc(C)c2cc(CN(CC3CCCO3)C(=O)NC3CCCCC3)c(=O)[nH]c2c1` (stereo not given): the viability in experiment [1] is 78.5%; in experiment [3], 78.5% (inactive); in experiment [4], 92% (inactive); in experiment [5], 73.4% (inactive); in experiment [6] (setting [9]) it was 75.8%; in experiment [6] (setting [10]) it was 73.4%. In addition, in experiment [2], the Her2 level is 89.5% (inactive). The differential viability (reversal) in experiment [6] (H69AR cells + 2 uM doxorubicin) is -2.42% (inactive). In addition, the figures for the inhibition in experiment [7] and in experiment [8] were -0.13% (inactive) and 15.8% (inactive), respectively.
Consider `Cc1ccc(C2/C(=C(/O)c3cnn(-c4ccccc4)c3C)C(=O)C(=O)N2CCN2CCOCC2)o1` (stereo not given), for which the viability is 77.5% in experiment [1]; 77.5% (inactive) in experiment [3]; 112% (inactive) in experiment [4]; 85% (inactive) in experiment [5]; 77.1% in experiment [6] (setting [9]); 85% in experiment [6] (setting [10]). Also, the Her2 level in experiment [2] is 79% (inactive). In addition, in experiment [6] (H69AR cells + 2 uM doxorubicin), the differential viability (reversal) is 7.89% (inactive). Besides, the inhibition in experiment [7] was -4.61% (inactive); in experiment [8], -1.09% (inactive).
`Cc1ccc(S(=O)(=O)N(C)c2ccc(OCC(=O)OCc3c(C)noc3C)cc2)cc1`: the viability in experiment [1] is 92.5%; in experiment [3], 92.5% (inactive); in experiment [4], 95.4% (inactive); in experiment [5], 105% (inactive); in experiment [6] (setting [9]), 98.6%; in experiment [6] (setting [10]) it was 105%. The Her2 level in experiment [2] is 97% (inactive). Also, the differential viability (reversal) in experiment [6] (H69AR cells + 2 uM doxorubicin) was 6.56% (inactive). The results for the inhibition in experiment [7] and in experiment [8] were -1.71% (inactive) and -10.3% (inactive), respectively.
`CCC(C)(C)n1nnnc1C(c1ccc(OC)c(OC)c1)N1CCN(c2ccccc2)CC1` (stereo not given): the viability is 85% in experiment [1]; 85% (inactive) in experiment [3]; 90.2% (inactive) in experiment [4]; 88.8% (inactive) in experiment [5]; 78.9% in experiment [6] (setting [9]); 88.8% in experiment [6] (setting [10]). In addition, the Her2 level in experiment [2] is 86% (inactive). The differential viability (reversal) in experiment [6] (H69AR cells + 2 uM doxorubicin) was 9.98% (inactive). The inhibition in experiment [7] was -7.67% (inactive); in experiment [8], -0.16% (inactive).
Take `O=C(CCc1ccc(S(=O)(=O)N2CCOCC2)cc1)NCCc1ccccn1`: the viability in experiment [1] was 100%; in experiment [3], 100% (inactive); in experiment [4], 94.8% (inactive); in experiment [5], 87.9% (inactive); in experiment [6] (setting [9]), 102%; in experiment [6] (setting [10]) it was 87.9%. The Her2 level in experiment [2] is 102% (inactive). Moreover, in experiment [6] (H69AR cells + 2 uM doxorubicin), the differential viability (reversal) is -13.7% (inactive). For the same molecule, the values for the inhibition in experiment [7] and in experiment [8] were -1.04% (inactive) and -4.13% (inactive), respectively.
Take `CCOc1cc(C2NC(=O)N(C)C(C)=C2C(=O)OC)cc(Br)c1O` (stereo not given): the viability in experiment [1] was 112%; in experiment [3], 112% (inactive); in experiment [4], 69.9% (inactive); in experiment [5], 93.8% (inactive); in experiment [6] (setting [9]), 72.6%; in experiment [6] (setting [10]) it was 93.8%. Further, the Her2 level in experiment [2] was 79.5% (inactive). Further, the differential viability (reversal) in experiment [6] (H69AR cells + 2 uM doxorubicin) was 21.3% (inactive). In addition, the inhibition in experiment [7] was -4.73% (inactive); in experiment [8], 4.44% (inactive).
On to `CCN1CCCC1CNCc1ccc(Cl)cc1Cl` (stereo not given), for which the viability in experiment [1] is 92.5%; in experiment [3], 92.5% (inactive); in experiment [4], 111% (inactive); in experiment [5] it was 104% (inactive); in experiment [6] (setting [9]), 94.4%; in experiment [6] (setting [10]), 104%. For the same molecule, the Her2 level in experiment [2] was 116% (inactive). The differential viability (reversal) in experiment [6] (H69AR cells + 2 uM doxorubicin) is 9.34% (inactive). The inhibition was 0.95% (inactive) in experiment [7] and 6.83% (inactive) in experiment [8].
In the case of `COc1cc(C(Nc2ccc3c(c2)OCO3)C(=O)NC2CCCCC2)cc(OC)c1OC` (stereo not given), the viability is 74.5% in experiment [1]; 74.5% (inactive) in experiment [3]; 94.2% (inactive) in experiment [4]; 93% (inactive) in experiment [5]; 99.4% in experiment [6] (setting [9]); 93% in experiment [6] (setting [10]). In experiment [2], the Her2 level was 75% (inactive). Besides, in experiment [6] (H69AR cells + 2 uM doxorubicin), the differential viability (reversal) is -6.39% (inactive). Further, the inhibition in experiment [7] was -4.32% (inactive); in experiment [8] it was 7.94% (inactive).
Turning to `COc1ccc(-c2nnc(SCC(=O)Nc3cc(C)on3)n2C)cc1OC`, the viability is 101% in experiment [1]; 101% (inactive) in experiment [3]; 108% (inactive) in experiment [4]; 105% (inactive) in experiment [5]; 92.6% in experiment [6] (setting [9]); 105% in experiment [6] (setting [10]). For the same molecule, the Her2 level in experiment [2] is 90% (inactive). Further, the differential viability (reversal) in experiment [6] (H69AR cells + 2 uM doxorubicin) was 11.9% (inactive). The inhibition in experiment [7] was -6.22% (inactive); in experiment [8] it was 4.59% (inactive).
Regarding `O=c1/c(=C/c2ccco2)sc2nc(-c3ccccc3Br)nn12`, the viability in experiment [1] is 97%; in experiment [3], 97% (inactive); in experiment [4], 99.8% (inactive); in experiment [5], 92.4% (inactive); in experiment [6] (setting [9]) it was 87.9%; in experiment [6] (setting [10]), 92.4%. Also, the Her2 level in experiment [2] is 89.5% (inactive). Also, in experiment [6] (H69AR cells + 2 uM doxorubicin), the differential viability (reversal) was 4.5% (inactive). Also, the figures for the inhibition in experiment [7] and in experiment [8] were -6.8% (inactive) and 1.64% (inactive), respectively.
Turning to `CC(C)OP(=O)(c1ccc(N(C)C)cc1)C(O)c1ccccc1F` (stereo not given), the viability in experiment [1] was 128%; in experiment [3] it was 128% (inactive); in experiment [4], 103% (inactive); in experiment [5] it was 106% (inactive); in experiment [6] (setting [9]), 87.5%; in experiment [6] (setting [10]), 106%. For the same molecule, in experiment [2], the Her2 level was 113% (inactive). Moreover, the differential viability (reversal) in experiment [6] (H69AR cells + 2 uM doxorubicin) was 19% (inactive). The inhibition in experiment [7] was -4.93% (inactive); in experiment [8], 3.06% (inactive).
As to `COc1ccc(Cc2nnc3n2N=C(c2cc4ccccc4o2)CS3)cc1OC`, the viability in experiment [1] is 77%; in experiment [3], 77% (inactive); in experiment [4], 64.4% (inactive); in experiment [5] it was 35% (active); in experiment [6] (setting [9]), 55%; in experiment [6] (setting [10]), 35%. The Her2 level in experiment [2] was 79.5% (inactive). Also, the differential viability (reversal) in experiment [6] (H69AR cells + 2 uM doxorubicin) was -20% (inactive). For the same molecule, the values for the inhibition in experiment [7] and in experiment [8] were -7.03% (inactive) and -0.67% (inactive), respectively.
Take `Cc1sc2nc(SCC(=O)Nc3c(C)n(C)n(-c4ccccc4)c3=O)n(C)c(=O)c2c1C`: the viability is 102% in experiment [1]; 102% (inactive) in experiment [3]; 95.4% (inactive) in experiment [4]; 97.3% (inactive) in experiment [5]; 96.2% in experiment [6] (setting [9]); 97.3% in experiment [6] (setting [10]). In experiment [2], the Her2 level was 95.5% (inactive). In addition, in experiment [6] (H69AR cells + 2 uM doxorubicin), the differential viability (reversal) is 1.12% (inactive). The inhibition in experiment [7] was 0% (inactive); in experiment [8], 1.15% (inactive).
